According to ChEMBL document CHEMBL1124387, “Cardiotonic agents. 9. Synthesis and biological evaluation of a series of (E)-4,5-dihydro-6-[2-[4-(1H-imidazol-1-yl)phenyl]ethenyl]-3 (2H)-pyridazinones: a novel class of compounds with positive inotropic, antithrombotic, and vasodilatory activities for the treatment of congestive heart failure” (J Med Chem, 1989):
pIC50: −log10 of the molar value. Values joined by “and” are separate entries in the source; they are usually repeats but may differ in a detail not shown here. Equal entries are not always repeated.

Key:
Canis familiaris [1] = assay: Hemodynamic activity in anesthetized dog as percent change in fore limb resistance from baseline (2.77 mmHg/mL/min) at 0.01 mg/kg administered intravenously; type: functional, Canis lupus familiaris; settings: route intravenous
Procedure, shortened: (§1)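 Acutely instrumented anesthetized dogs (n = 6), 30-min control period. Compound in 0.9% saline, or dilute HCl diluted with saline, at 0.1 mL/kg iv over 1 min. At least four ascending half-log doses, 10 min apart, one compound per animal. Recorded: LV dP/dtmax, heart rate, aortic pressure and forelimb resistance. Values are maximum response from control average ± SEM.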

Canis familiaris [2] = assay: Percentage increase in left ventricular contractility in anesthetized dog; type: functional, Canis lupus familiaris, Heart left ventricle
Canis familiaris [3] = assay: Hemodynamic activity in anesthetized dog as percent change from baseline (2271 mmHg/s) in left ventricular myocardial activity at 0.1 mg/kg administered intravenously; type: functional, Canis lupus familiaris, Heart left ventricle; settings: route intravenous
Canis familiaris [4] = assay: Cardiovascular activity in presence of beta-adrenoceptor blockade in dogs as percent change in heart rate from base line (136 bpm) at 0.01 mg/kg; type: functional, Canis lupus familiaris
Canis familiaris [5] = assay: Cardiovascular activity in presence of beta-adrenoceptor blockade in dogs as percent change in forelimb vascular resistance from base line (5.23 mmHg/mL/min) at 0.01 mg/kg given 15 min after nadolol; type: functional, Canis lupus familiaris
Canis familiaris [6] = assay: Hemodynamic activity in anesthetized dog as percent change in fore limb resistance from baseline (2.77 mmHg/mL/min) at 0.03 mg/kg administered intravenously; type: functional, Canis lupus familiaris; settings: route intravenous; procedure, shortened: as §1
Homo sapiens = species: Homo sapiens; assay: In vitro inhibition of collagen stimulated platelet aggregation in human whole blood; type: functional
Procedure, shortened: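 Human whole blood from aspirin/NSAID-free fasted donors, read by impedance aggregometry 5 min after adding ADP or collagen. Aggregation expressed as % of control (2-6 replicates), plotted against log drug concentration; IC50 obtained by extrapolation.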

Canis familiaris [7] = assay: Hemodynamic activity in anesthetized dog as percent change in blood pressure from baseline (123 mmHg) at 0.1 mg/kg administered intravenously; type: functional, Canis lupus familiaris; settings: route intravenous; procedure, shortened: as §1
Canis familiaris [8] = assay: Hemodynamic activity in anesthetized dog as percent change in left ventricular myocardial activity from baseline (2271 mmHg/s) at 0.001 mg/kg administered intravenously; type: functional, Canis lupus familiaris, Heart left ventricle; settings: route intravenous; procedure, shortened: as §1
[9] = Partition coefficient (logP); type: physicochemical; settings: octanol/water
Phosphodiesterase 3 = Phosphodiesterase 3 (Homo sapiens, UniProt Q14432+Q13370); assay: Inhibition of phosphodiesterase 3 from human platelets at 1*10e-7-1*10e-4 M
Procedure, shortened: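 Fraction III cAMP-PDE from guinea pig heart or human platelets. Substrate [3H]cyclic AMP 1.0 μM at 30°C, with hydrolysis held to ≤10-20% and kept linear over 30 min. Compounds in DMSO, 2.5% final.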

Canis familiaris [10] = assay: Decrease in thrombus weight in anesthetized dog coronary artery; type: functional, Canis lupus familiaris
Procedure, shortened: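 Pentobarbital-anesthetized (32 mg/kg iv), ventilated dogs, allowed 30 min to stabilize. Continuous infusion of compound (1.0, 3.0 or 10.0 μg/kg/min) or saline began 15 min before 50 μA current was applied to an intraluminal electrode in the circumflex coronary artery. After 60 min of stimulation the animals were euthanized and the thrombus dissected and weighed. One treatment per animal.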

Canis familiaris [11] = assay: Hemodynamic activity in anesthetized dog as percent change in fore limb resistance from baseline (2.77 mmHg/mL/min) at 0.1 mg/kg administered intravenously; type: functional, Canis lupus familiaris; settings: route intravenous; procedure, shortened: as §1
Canis familiaris [12] = species: Canis familiaris; assay: Ratio of positive inotropic activity to peripheral Vasodilator activity in dogs; type: functional, Canis lupus familiaris
Procedure, shortened: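 Inotropic ED20 is the iv bolus dose giving a 20% rise in dP/dtmax in anesthetized dogs. Vasodilator ED20 is the bolus dose into the brachial cannula of a constant-flow perfused forelimb (pentobarbital 30 mg/kg iv then 3.0 mg/kg/h, heparinized) giving a 20% fall in perfusion pressure. Each ED20 was taken from its dose-response curve; the ratio is PI/PV.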

Canis familiaris [13] = assay: Weight of thrombus after 60 min of 10 ug/kg/min; type: functional, Canis lupus familiaris
Procedure, shortened: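 Anesthetized adult dogs were given sodium pentobarbital (32 mg/kg iv), intubated and artificially respired, then allowed 30 min to stabilize after surgery. Circumflex coronary thrombosis was induced by delivering 50 μA through an intraluminal silver-coated copper electrode, which denuded the endothelium. Continuous drug or saline infusion began 15 min before current onset and ran throughout, with one treatment per animal. After 60 min of stimulation the thrombus was dissected and weighed.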

pIC50 (Homo sapiens): 8.82 | logP [9]: 1.71 | IC50 (Phosphodiesterase 3): 77 nM
SMILES: CC1CC(=O)NN=C1/C=C/c1ccc(-n2ccnc2)cc1.Cl (stereo not given)
Change (Canis familiaris [1]): -36% | Increase (Canis familiaris [2]): 77% and 103% | Change (Canis familiaris [3]): 134% | Change (Canis familiaris [4]): 18% | Change (Canis familiaris [5]): -13% | Change (Canis familiaris [6]): -49% | Change (Canis familiaris [7]): -35% | Change (Canis familiaris [8]): 2% | Inhibition (Canis familiaris [10]): 65% and 44% | Change (Canis familiaris [11]): -58% | Ratio (Canis familiaris [12]): 1.29 | Thrombus weight (Canis familiaris [13]): 10 mg
